Consider 37 sequences from the array DNA melting data of Ke et al. (doi:10.1101/2024.01.08.574731).

Series [1] in a line: melting temperature; fluorescence melt of hairpins on a sequencing array, two-state fit, raised by 9.35 °C to match UV melts. The conditions noted are these: sodium 0.088 M. The method, boiled down: (§1)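 In 50 mM Na-HEPES pH 8.0 containing 25 mM NaCl, hairpins from the library on a sequenced MiSeq flow cell were imaged for Cy3 fluorescence at 2.5 °C steps up to 60 °C, with Cy3 and quencher oligos annealed. After normalisation to pre-quench Cy3 and to control constructs, two-state fits with bootstrapping gave melting temperature and folding enthalpy. Four replicates were combined by inverse-variance weighting, and fitted temperatures were shifted up by 9.35 °C to match UV melts.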

The nature of series [2]: folding enthalpy; higher = less favourable; fluorescence melt of hairpins on a sequencing array, two-state fit. As to conditions: sodium 0.088 M. The method, boiled down: as §1

Consider GATCTACATTAGATC ((((((...)))))), for which the Tm in series [1] amounted to 37.5 °C. Also, the folding enthalpy in series [2] was -25 kcal/mol.
Taken in the same sequence, the figures for CGGAAGCGGAAACGCCCG (((..(((....)))))) were 50.5 °C and -21.3 kcal/mol.
Taken in the same sequence, the figures for GCGAGCCTTCGC ((((....)))) were 53.9 °C and -31 kcal/mol.
As for GACAACGGAAACGTTGCC (.(((((....))))).), the Tm in series [1] worked out at 44.9 °C. The folding enthalpy in series [2] was -17.4 kcal/mol.
The corresponding values for GCCGATGGAAACATTGGC (((.(((....))).))) are 54.6 °C and -55.2 kcal/mol.
As to TGGGTGAAAACCCA (((((....))))), the Tm in series [1] came to 53.5 °C. The folding enthalpy in series [2] was -18.8 kcal/mol.
Taken in the same sequence, the figures for GGAATGGGAAACCATCCC ((.((((....)))).)) were 38.6 °C and -24 kcal/mol.
Taken in the same sequence, the figures for GATCCGACGGCGGATC ((((((....)))))) were 57.8 °C and -48 kcal/mol.
Taken in the same sequence, the figures for GCTCCCCGAAAGGGCAGC (((.(((....))).))) were 48 °C and -21 kcal/mol.
For GATCAGGGTCCTGATC ((((((....)))))), the Tm in series [1] worked out at 52.7 °C. Further, the folding enthalpy in series [2] is -37.9 kcal/mol.
As to GATGGCGGAAACGTCGTC ((.(.((....)).).)), the Tm in series [1] was 45.4 °C. Besides, the folding enthalpy in series [2] is -29.6 kcal/mol.
Turning to GGCTGCGAAAGCAATGCC ((((((....)))..))), in series [1], the Tm turned out to be 55 °C. The folding enthalpy in series [2] is -22 kcal/mol.
Taken in the same sequence, the figures for GTTAAACCGAAAGGTAAC (((..(((....)))))) were 29.9 °C and -15.2 kcal/mol.
Taken in the same sequence, the figures for GTGCGCCGAAAGGCCAC (((.(((....)))))) were 58.6 °C and -21.3 kcal/mol.
Taken in the same sequence, the figures for GATCAGAGGACTGATC ((((((....)))))) were 46.9 °C and -32.8 kcal/mol.
For CGCCTCGGAAACGAGCG (((.(((....)))))), the Tm in series [1] came to 54.8 °C. Also, in series [2], the folding enthalpy is -26.9 kcal/mol.
GTTGGCGGAAACGTCGAC ((.(.((....)).).)): the Tm in series [1] amounted to 47.6 °C. Also, in series [2], the folding enthalpy is -19.1 kcal/mol.
The corresponding values for GATAAGCGAAAGCTAATC (((.(((....))).))) are 41.5 °C and -16.8 kcal/mol.
As for GAGGTCGGAAACGGCCTC ((((.((....)).)))), the Tm in series [1] was 62.3 °C. Besides, the folding enthalpy in series [2] is -41.8 kcal/mol.
For GCTTACGAAAGTAGCAGC ((((((....)))..))), the Tm in series [1] turned out to be 38.1 °C. For the same sequence, in series [2], the folding enthalpy was -18.4 kcal/mol.
The corresponding values for GGACAGACGAAAGTCTCC (((..(((....)))))) are 30.4 °C and -10.2 kcal/mol.
The corresponding values for GGAGCTCGAAAGAGTTCC (((.(((....))).))) are 57.4 °C and -42.9 kcal/mol.
Consider GTCTTCGGAAACGAAGGC (.(((((....))))).), for which the Tm in series [1] was determined as 53.8 °C. In series [2], the folding enthalpy was -32.9 kcal/mol.
The corresponding values for GTATTTGGAAACGAATAC (((((.(....).))))) are 35.8 °C and -30.2 kcal/mol.
As for GATCTTCTGAAGATC ((((((...)))))), the Tm in series [1] amounted to 43.6 °C. The folding enthalpy in series [2] is -37 kcal/mol.
The corresponding values for GGTACGGGAAACCGCACC (((.(((....))).))) are 50.5 °C and -28.6 kcal/mol.
Taken in the same sequence, the figures for GCTAGTCGAAAGACGAGC (((.(((....))).))) were 57.6 °C and -35.4 kcal/mol.
Taken in the same sequence, the figures for GATTTAGGAAACTGAATC ((((.((....)).)))) were 33.1 °C and -26.4 kcal/mol.
For the sequence GTCATGGGAAACTATGGC (.(((.(....).))).), in series [1], the Tm was 32.1 °C. In addition, the folding enthalpy in series [2] was -22.4 kcal/mol.
The corresponding values for GCCTTCCCGAAAGGGGGC (((..(((....)))))) are 47.7 °C and -17.2 kcal/mol.
Taken in the same sequence, the figures for GGTCAAGGAAACTTGACC (((((((....))))))) were 63.5 °C and -43 kcal/mol.
Taken in the same sequence, the figures for GCGGCGGCCCGC ((((....)))) were 58.5 °C and -13.8 kcal/mol.
Turning to GCCGACGAAAGTCTAGGC ((((((....)))..))), the Tm in series [1] is 52.7 °C. Besides, the folding enthalpy in series [2] was -34.1 kcal/mol.
For the sequence GATCTCAAAGGAGATC ((((((....)))))), the Tm in series [1] was determined as 48.2 °C. Further, in series [2], the folding enthalpy is -33.4 kcal/mol.
The corresponding values for GATCATCGAATGATC ((((((...)))))) are 43.6 °C and -25.6 kcal/mol.
GCGGCACTCCGC ((((....)))): the Tm in series [1] was determined as 57.5 °C. Also, in series [2], the folding enthalpy was -25.8 kcal/mol.
The corresponding values for GGAGACGGAAACGCCTCC ((((.((....)).)))) are 51.4 °C and -48.4 kcal/mol.
